# Measured values: ChEMBL document CHEMBL2057141, “Imidazolopiperazines: lead optimization of the second-generation antimalarial agents” (J Med Chem, 2012)
# Assays:
# Plasmodium berghei [1] = assay: Antimalarial activity against Plasmodium berghei ANKA expressing GFP infected in NMRI mouse assessed as reduction of parasite level in blood at 30 mg/kg, po administered 24 hrs post infection measured after 72 hrs post infection by flow cytometry; type: functional; set-up: scale not given: the % may be the effect or the level left
# Method in brief: (§1)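 Female NMRI mice (20–22 g, n=3) are infected i.v. with 2×10^7 P. berghei GFP ANKA-infected erythrocytes. Oral compound in 75% PEG300/25% D5W is given at 10 mL/kg, once at 24 h or daily at 24/48/72 h post-infection. Parasitemia is read by flow cytometry at 72 h (single dose) or 96 h (triple dose). Activity is % reduction of mean parasitemia versus untreated controls.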
# Plasmodium berghei [2] = assay: Antimalarial activity against Plasmodium berghei ANKA expressing GFP infected in NMRI mouse assessed as reduction of parasite level in blood at 30 mg/kg, po administered 24 hrs post infection qd for 3 days measured after 96 hrs post infection by flow cytometry; type: functional; set-up: scale not given: the % may be the effect or the level left; method in brief: as §1
# [3] = Cmax in Wistar rat at 10 mg/kg, po; type: ADME, organism-based; set-up: dose 10 mg/kg, route oral; conditions: in vivo
# Method in brief: (§2)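 Rat snapshot PK: two Wistar rats dosed orally at 10 mg/kg, formulated at 2.5 mg/mL in 75% PEG300/25% D5W. Blood (100 μL) taken at 0.5, 1, 3 and 5 h post dose. Plasma pooled by sampling time, then analysed by LC-MS/MS.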
# [4] = Cytotoxicity against human HuH7 cells; type: cell-based; conditions: Huh-7 cells
# [5] = Half life in Balb/c mouse at 5 mg/kg, iv; type: ADME, organism-based; set-up: dose 5 mg/kg, route intravenous; conditions: in vivo
# Method in brief: (§3)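 Male Balb/c mice (n = 3 per group). Compound as a 2.5 mg/mL solution in PEG300/D5W 3:1, filtered. Given by lateral tail vein at 5 mg/kg (2 mL/kg) or orally at 20 mg/kg (8 mL/kg). Six serial 50 μL retro-orbital blood samples to 24 h, heparinized plasma. Plasma extracted with acetonitrile:methanol 3:1 with internal standard, LC-MS/MS. Noncompartmental analysis; F = AUCpo×dose_iv/AUCiv×dose_po.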
# [6] = Cytotoxicity against human Hep2 cells; type: cell-based; conditions: HEp-2 cells
# [7] = Cmax in Wistar rat at 30 mg/kg, po; type: ADME, organism-based; set-up: dose 30 mg/kg, route oral; conditions: in vivo
# Method in brief: (§4)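 Wistar rats, three per route. Dosed IV at 3 mg/kg or orally at 10, 30 or 100 mg/kg; the 100 mg/kg arm used a suspension, others a 2.5 mg/mL filtered 75% PEG300/25% D5W formulation. Six 100 μL blood samples serially per rat within 24 h. LC-MS/MS of plasma, noncompartmental parameters; F is dose-corrected AUCpo/AUCiv.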
# Plasmodium berghei [8] = assay: Antimalarial activity against Plasmodium berghei ANKA expressing GFP infected in NMRI mouse assessed as increase of mouse survival at 30 mg/kg, po administered 24 hrs post infection (reference value: 6 to 7 days); type: functional
# [9] = AUC (all) in Wistar rat at 100 mg/kg, po; type: ADME, organism-based; set-up: dose 100 mg/kg, route oral; conditions: plasma; method in brief: as §4
# [10] = Tmax in Wistar rat at 100 mg/kg, po; type: ADME, organism-based; set-up: dose 100 mg/kg, route oral; conditions: in vivo; method in brief: as §4
# Plasmodium falciparum [11] = assay: Antimalarial activity against Plasmodium falciparum 3D7 after 72 hrs by SYBR green fluorescence assay; type: functional, organism-based; conditions: 3D7, 72 h
# Method in brief: (§5)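 P. falciparum grown in O+ erythrocytes, screened in medium without human serum plus 0.5% Albumax II. Twelve-point half-log dilutions up to 10 μM final. 0.3% parasitemia, 2.5% hematocrit; 72 h at 37 °C under low-oxygen gas. Lysis buffer with SYBR Green added, 24 h at 25 °C, fluorescence read at 485/530 nm.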
# [12] = Half life in Wistar rat at 100 mg/kg, po; type: ADME, organism-based; set-up: dose 100 mg/kg, route oral; conditions: in vivo; method in brief: as §4
# CHO = assay: Cytotoxicity against CHO cells; type: cell-based, Cricetulus griseus; conditions: chinese hamster
# Mus musculus [13] = assay: AUC (0 to 24 hrs) in Balb/c mouse at 5 mg/kg, iv; type: ADME, organism-based, Plasma; set-up: time < 24 hr, dose 5 mg/kg, route intravenous; conditions: in vivo; method in brief: as §3
# [14] = Cmax in Balb/c mouse at 20 mg/kg, po; type: ADME, organism-based; set-up: dose 20 mg/kg, route oral; conditions: in vivo; method in brief: as §3
# [15] = Permeability of the compound by PAMPA; type: ADME
# Method in brief: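 PAMPA in 96-well filter plates. Permeated compound quantified by UV absorbance at 260–290 nm. Reported as percentage absorbed.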
# [16] = Tmax in Balb/c mouse at 20 mg/kg, po; type: ADME, organism-based; set-up: dose 20 mg/kg, route oral; conditions: in vivo; method in brief: as §3
# [17] = Half life in Wistar rat at 30 mg/kg, po; type: ADME, organism-based; set-up: dose 30 mg/kg, route oral; conditions: in vivo; method in brief: as §4
# [18] = Apparent permeability across basolateral to apical side in human Caco2 cells by LC/MS analysis; type: ADME, cell-based; conditions: Caco-2
# Method in brief: (§6)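 Caco-2 monolayers in 96-well format. Compound measured in apical and basolateral chambers by LC/MS, giving Papp in the A–B and B–A directions. Values reported in cm/s × 10⁶.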
# [19] = Clearance in Balb/c mouse plasma at 5 mg/kg, iv; type: ADME, organism-based; set-up: dose 5 mg/kg, route intravenous; method in brief: as §3
# Plasmodium falciparum [20] = assay: Antimalarial activity against Plasmodium falciparum W2 after 72 hrs by SYBR green fluorescence assay; type: functional, organism-based; conditions: W2, 72 h; method in brief: as §5
# [21] = Oral bioavailability in Wistar rat at 30 mg/kg; type: ADME, organism-based; conditions: in vivo; method in brief: as §4
# [22] = Cytotoxicity against mouse BA/F3 cells; type: cell-based; conditions: baf3
# [23] = Half life in Balb/c mouse at 20 mg/kg, po; type: ADME, organism-based; set-up: dose 20 mg/kg, route oral; conditions: in vivo; method in brief: as §3
# Mus musculus [24] = assay: AUC (0 to 24 hrs) in Balb/c mouse at 20 mg/kg, po; type: ADME, organism-based, Plasma; set-up: time < 24 hr, dose 20 mg/kg, route oral; conditions: in vivo; method in brief: as §3
# [25] = Tmax in Wistar rat at 10 mg/kg, po; type: ADME, organism-based; set-up: dose 10 mg/kg, route oral; conditions: in vivo
# [26] = Tmax in Wistar rat at 30 mg/kg, po; type: ADME, organism-based; set-up: dose 30 mg/kg, route oral; conditions: in vivo; method in brief: as §4
# [27] = Clearance in Wistar rat at 3 mg/kg, iv; type: ADME, organism-based; set-up: dose 3 mg/kg, route intravenous; conditions: in vivo; method in brief: as §4
# Plasmodium berghei [28] = assay: Antimalarial activity against Plasmodium berghei ANKA expressing GFP infected in po dosed NMRI mouse assessed as reduction of parasite level in blood administered 24 hrs post infection measured after 72 hrs post infection by flow cytometry; type: functional
# [29] = Oral bioavailability in Wistar rat at 10 mg/kg; type: ADME, organism-based; conditions: in vivo; method in brief: as §4
# Rattus norvegicus = assay: Dose normalized AUC (0 to 5 hrs) in Wistar rat at 10 mg/kg, po; type: ADME, organism-based; set-up: dose 10 mg/kg, route oral; conditions: in vivo; method in brief: as §2
# [30] = AUC (all) in Wistar rat at 30 mg/kg, po; type: ADME, organism-based; set-up: dose 30 mg/kg, route oral; conditions: plasma; method in brief: as §4
# [31] = AUC (all) in Wistar rat at 10 mg/kg, po; type: ADME, organism-based; set-up: dose 10 mg/kg, route oral; conditions: plasma; method in brief: as §4
# Plasmodium berghei [32] = assay: Antimalarial activity against Plasmodium berghei ANKA expressing GFP infected in NMRI mouse assessed as increase of mouse survival at 30 mg/kg, po administered 24 hrs post infection qd for 3 days (reference value: 6 to 7 days); type: functional
# [33] = Half life in Wistar rat at 10 mg/kg, po; type: ADME, organism-based; set-up: dose 10 mg/kg, route oral; conditions: in vivo
# Plasmodium berghei [34] = assay: Antimalarial activity against Plasmodium berghei ANKA expressing GFP infected in NMRI mouse assessed as increase of mouse survival at 100 mg/kg, po administered 24 hrs post infection (reference value: 6 to 7 days); type: functional
# [35] = AUC in Wistar rat at 3 mg/kg, iv; type: ADME, organism-based; set-up: dose 3 mg/kg, route intravenous; conditions: plasma; method in brief: as §4
# Plasmodium berghei [36] = assay: Antimalarial activity against Plasmodium berghei ANKA expressing GFP infected in NMRI mouse assessed as reduction of parasite level in blood at 100 mg/kg, po administered 24 hrs post infection measured after 72 hrs post infection by flow cytometry; type: functional; set-up: scale not given: the % may be the effect or the level left; method in brief: as §1
# Mus musculus [37] = assay: Oral bioavailability in Balb/c mouse at 20 mg/kg; type: ADME, organism-based; conditions: in vivo; method in brief: as §3
# [38] = target: Voltage-gated inwardly rectifying potassium channel KCNH2 (Homo sapiens, UniProt Q12809); assay: Inhibition of human ERG channel expressed in CHO cells by patch clamp assay; type: cell-based
# Sequence of Voltage-gated inwardly rectifying potassium channel KCNH2 (Q12809 whole entry): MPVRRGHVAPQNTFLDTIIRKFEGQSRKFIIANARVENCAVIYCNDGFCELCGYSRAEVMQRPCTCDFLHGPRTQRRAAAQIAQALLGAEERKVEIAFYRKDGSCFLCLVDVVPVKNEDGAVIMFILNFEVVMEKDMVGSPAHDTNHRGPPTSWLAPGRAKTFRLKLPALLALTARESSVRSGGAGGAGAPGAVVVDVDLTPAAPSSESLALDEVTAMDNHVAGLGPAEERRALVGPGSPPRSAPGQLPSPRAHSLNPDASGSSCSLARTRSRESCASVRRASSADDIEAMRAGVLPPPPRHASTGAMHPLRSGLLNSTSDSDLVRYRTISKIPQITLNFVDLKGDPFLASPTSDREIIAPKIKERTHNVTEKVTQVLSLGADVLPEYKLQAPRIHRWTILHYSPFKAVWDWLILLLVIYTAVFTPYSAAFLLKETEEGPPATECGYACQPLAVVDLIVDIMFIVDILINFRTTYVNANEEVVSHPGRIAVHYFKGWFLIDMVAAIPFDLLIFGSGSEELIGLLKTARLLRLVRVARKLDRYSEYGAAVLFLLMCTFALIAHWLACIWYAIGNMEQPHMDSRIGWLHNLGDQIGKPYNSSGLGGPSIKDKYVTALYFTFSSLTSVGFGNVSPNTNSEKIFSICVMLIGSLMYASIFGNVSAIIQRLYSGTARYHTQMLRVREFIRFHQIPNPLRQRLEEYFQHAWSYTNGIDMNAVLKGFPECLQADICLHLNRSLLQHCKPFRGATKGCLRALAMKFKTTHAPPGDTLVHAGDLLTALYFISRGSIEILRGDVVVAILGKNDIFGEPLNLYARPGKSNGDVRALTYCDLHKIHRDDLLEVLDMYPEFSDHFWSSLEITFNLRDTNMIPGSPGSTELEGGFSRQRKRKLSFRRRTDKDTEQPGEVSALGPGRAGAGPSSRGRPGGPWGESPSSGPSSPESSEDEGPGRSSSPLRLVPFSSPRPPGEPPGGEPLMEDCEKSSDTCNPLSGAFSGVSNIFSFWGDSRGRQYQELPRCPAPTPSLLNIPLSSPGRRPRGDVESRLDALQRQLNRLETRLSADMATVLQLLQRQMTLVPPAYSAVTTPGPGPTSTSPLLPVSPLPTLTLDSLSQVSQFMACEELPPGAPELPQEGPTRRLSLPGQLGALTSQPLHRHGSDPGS
# [39] = Volume of distribution in Balb/c mouse at 5 mg/kg, iv; type: ADME, organism-based; set-up: dose 5 mg/kg, route intravenous; conditions: in vivo; method in brief: as §3
# [40] = Half life in Wistar rat at 3 mg/kg, iv; type: ADME, organism-based; set-up: dose 3 mg/kg, route intravenous; conditions: in vivo; method in brief: as §4
# [41] = Apparent permeability across apical to basolateral side in human Caco2 cells by LC/MS analysis; type: ADME, cell-based; conditions: Caco-2; method in brief: as §6
# [42] = Cytotoxicity against human 293T cells; type: cell-based; conditions: HEK-293T cells
# [43] = Oral bioavailability in Wistar rat at 100 mg/kg; type: ADME, organism-based; conditions: in vivo; method in brief: as §4
compound,measurement,setting,value
CC1(C)c2nc(-c3ccc(F)cc3)c(Nc3ccc(F)cc3)n2CCN1C(=O)CN [GANAPLACIDE],Activity,Plasmodium berghei [1],99.5%
same,Activity,Plasmodium berghei [2],99.8%
same,Cmax,[3]; Wistar,126 nM
same,Cmax,[3],91 nM
same,CC50,[4],> 12 µM
same,half-life,[5],2 h
same,CC50,[6],> 12 µM
same,Cmax,[7],580 nM
same,Survival,Plasmodium berghei [8],16.3 days
same,AUC,[9],34.9 µM·h
same,Tmax,[10],8 h
same,EC50,Plasmodium falciparum [11],0.01 µM
same,half-life,[12],8.4 h
same,CC50,CHO,> 12 µM
same,AUC,Mus musculus [13],4.119 µM·h
same,Cmax,[14],1540 nM
same,permeability,[15],51.8%
same,Tmax,[16],1 h
same,half-life,[17],6.3 h
same,Papp B→A,[18],2.99 ×10⁻⁶ cm/s
same,clearance,[19],49.2 mL/min/kg
same,EC50,Plasmodium falciparum [20],0.006 µM
same,bioavailability,[21],40%
same,CC50,[22],> 12 µM
same,half-life,[23],4.35 h
same,AUC,Mus musculus [24],12.155 µM·h
same,Tmax,[25],1.5 h
same,Tmax,[26],4.3 h
same,clearance,[27],67.5 mL/min/kg
same,ED99,Plasmodium berghei [28],2.2 mg/kg
same,bioavailability,[29],20%
same,AUC/dose,Rattus norvegicus,1.2 min.ug/ml/(mg/kg)
same,AUC,[30],7.34 µM·h
same,AUC,[31],0.974 µM·h
same,Survival,Plasmodium berghei [32],17.7 days
same,half-life,[33],4.7 h
same,Survival,Plasmodium berghei [34],14 days
same,AUC,[35],1.83 µM·h
same,Activity,Plasmodium berghei [36],99.4%
same,F,Mus musculus [37],74%
same,IC50,[38],13.4 µM
same,Vd,[39],10.2 L/kg
same,half-life,[40],4.6 h
same,Papp A→B,[41],1.26 ×10⁻⁶ cm/s
same,CC50,[42],> 12 µM
same,bioavailability,[43],57%
